Measurements collected from several papers.
pEC50, pIC50, pKd, pKi: −log10 of the molar value.
GPR84: G-protein coupled receptor 84 (GPR84, Homo sapiens, UniProt Q9NQS5)
Peroxisome proliferator-activated receptor alpha: Peroxisome proliferator-activated receptor alpha (Rattus norvegicus, UniProt P37230)

The pEC50 of `O=c1cc(NCCc2cccs2)[nH]c(=O)[nH]1` is reported as 6.72 (GPR84; cAMP; agonist).
`Cc1cc2nc3c(=O)[nH]c(=O)nc-3n(C[C@H](O)[C@H](O)[C@H](O)COP(=O)(O)OP(=O)(O)OC[C@H]3O[C@@H](n4cnc5c(N)ncnc54)[C@H](O)[C@@H]3O)c2cc1C` gave a pKd of 7.11 (Probable ATP-dependent RNA helicase DDX6 (Homo sapiens, UniProt P26196); binding; lysate).
With `CN1CCN(c2ccc(Nc3ncc4cc(C#N)c(=O)n(C5CCCC5)c4n3)cc2)CC1` the pIC50 was less than 5.00 (Serine/threonine-protein kinase B-raf (BRAF, Homo sapiens, UniProt P15056); enzyme activity; inhibitor).
For `CCCC[C@H](NC(=O)[C@H](CO)NC(=O)[C@H](Cc1ccc(O)cc1)NC(=O)[C@H](CO)NC(C)=O)C(=O)N[C@@H](CCC(=O)O)C(=O)N[C@@H](Cc1c[nH]cn1)C(=O)N[C@@H](C)C(=O)N[C@@H](CCCNC(=N)N)C(=O)N[C@@H](Cc1c[nH]c2ccccc12)C(=O)NCC(=O)N[C@@H](CCCCN)C(=O)N1CCC[C@H]1C(=O)N[C@H](C(=O)NCC(=O)N[C@@H](CCCCN)C(=O)N[C@@H](CCCCN)C(=O)N[C@@H](CCCNC(=N)N)C(N)=O)C(C)C`, the pEC50 was 8.11 (Melanocyte-stimulating hormone receptor (MC1R, Homo sapiens, UniProt Q01726); cAMP; agonist).
With `CC(C)(C)c1ccc(CCNc2cc(=O)[nH]c(=O)[nH]2)cc1` the pEC50 was 7.36 (GPR84; cAMP; agonist).
For `Cc1cccc(Nc2cc(Cl)nc(SCC(=O)O)n2)c1C`, the pEC50 was 5.02 (Peroxisome proliferator-activated receptor alpha; reporter gene; agonist; luciferase).
`CC(C)c1nc2cc(OCCCCN3CCN(c4cccc5c4OCCN5)CC3)ccc2s1` has a pEC50 of 8.55 (D(2) dopamine receptor (DRD2, Homo sapiens, UniProt P14416); cAMP; agonist; luciferase).
With `Cc1nc(-c2ccc(C(F)(F)F)cc2)sc1C(=O)NCc1ccc(OC(C)(C)C(=O)O)cc1` the pEC50 was 5.66 (Peroxisome proliferator-activated receptor alpha; reporter gene; agonist; luciferase).
For `CCC(C)N1CCCn2c1nc1c2c(=O)n(C)c(=O)n1C` (stereo not drawn), the pKi was less than 5.00 (Adenosine receptor A3 (ADORA3, Homo sapiens, UniProt P0DMS8); ligand displacement; radioligand; cell membranes).
